Activity calls are given as the source filed them. The calls are words filed in the database; no cut-off is given here.
Key:
Canis familiaris [1] = species: Canis familiaris; test: Induction of QTc prolongation in canine cardiovascular model; assay type: functional, organism-based; settings: Canis lupus familiaris; Heart
[2] = molecular target: T1, Kinesin-like protein KIF11 (Homo sapiens, UniProt P52732); test: Inhibition of kinesin spindle protein
T1 sequence (P52732 whole entry): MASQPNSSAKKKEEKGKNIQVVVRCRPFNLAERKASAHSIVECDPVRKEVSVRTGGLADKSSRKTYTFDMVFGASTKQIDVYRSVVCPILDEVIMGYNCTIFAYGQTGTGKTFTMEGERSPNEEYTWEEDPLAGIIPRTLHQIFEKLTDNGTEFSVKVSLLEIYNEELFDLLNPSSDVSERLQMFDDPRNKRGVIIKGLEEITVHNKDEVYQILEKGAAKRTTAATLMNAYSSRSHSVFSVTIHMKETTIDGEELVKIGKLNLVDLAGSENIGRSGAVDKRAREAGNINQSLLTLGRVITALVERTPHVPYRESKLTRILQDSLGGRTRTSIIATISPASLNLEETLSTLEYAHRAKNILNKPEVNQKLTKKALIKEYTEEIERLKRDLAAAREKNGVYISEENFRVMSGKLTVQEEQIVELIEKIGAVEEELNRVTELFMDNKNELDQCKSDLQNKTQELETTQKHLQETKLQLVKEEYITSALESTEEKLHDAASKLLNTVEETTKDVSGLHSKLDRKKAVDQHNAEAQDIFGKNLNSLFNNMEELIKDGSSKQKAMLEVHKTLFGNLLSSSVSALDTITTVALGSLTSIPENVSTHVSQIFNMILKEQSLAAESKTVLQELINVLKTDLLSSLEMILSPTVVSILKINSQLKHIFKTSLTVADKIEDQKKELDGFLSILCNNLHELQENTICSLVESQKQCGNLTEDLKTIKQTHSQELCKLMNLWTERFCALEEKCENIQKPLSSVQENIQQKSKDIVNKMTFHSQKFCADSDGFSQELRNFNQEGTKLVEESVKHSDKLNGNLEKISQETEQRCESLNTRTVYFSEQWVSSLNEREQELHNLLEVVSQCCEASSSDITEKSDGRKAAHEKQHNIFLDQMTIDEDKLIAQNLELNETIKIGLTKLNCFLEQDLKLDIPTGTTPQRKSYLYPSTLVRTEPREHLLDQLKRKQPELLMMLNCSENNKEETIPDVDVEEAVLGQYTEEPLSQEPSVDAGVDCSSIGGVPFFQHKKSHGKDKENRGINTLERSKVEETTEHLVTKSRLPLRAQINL

[3] = Ratio of IC50 for KB-V-1 cells to IC50 for KB-3-1 cells after 16 hrs; assay type: functional, Homo sapiens
Summary of the method: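 Mitotic arrest measured in Pgp-high KB-V-1 cells (derived from parental KB-3-1 by culture with vinblastine; >500-fold higher Pgp mRNA and protein) and in parental KB-3-1 cells. 16 h incubation, 11-point half-log dilution series. Read-out is phospho-nucleolin level. The ratio is the IC50 in KB-V-1 divided by the IC50 in KB-3-1.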

A2780 = test: Mitotic arrest in human A2780 cells assessed as G2/M block after 16 hrs; assay type: functional, cell-based; settings: A2780, 16 h
Summary of the method: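 A2780 human ovarian carcinoma cells treated 16 h across a 7-point half-log dilution series. Mitosis-specific nucleolin phosphorylation read by electrochemiluminescence: total nucleolin captured on beads via anti-nucleolin antibody, phospho-nucleolin detected with a phospho-specific IgM plus ruthenium-labelled anti-mouse IgM. EC50 is the mean of at least two independent determinations.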

[4] = molecular target: Voltage-gated inwardly rectifying potassium channel KCNH2 (Homo sapiens, UniProt Q12809); test: Inhibition of hERG expressed in HEK cells; assay type: toxicity, cell-based, HEK293
Canis familiaris [5] = species: Canis familiaris; test: Induction of QTc prolongation in canine cardiovascular model at 35 uM; assay type: functional, organism-based; settings: Canis lupus familiaris, Heart
[6] = Clearance in dog at 0.25 mg/kg, iv; assay type: ADME, organism-based, Canis lupus familiaris; parameters: dose 0.25 mg/kg, route intravenous; settings: in vivo
Summary of the method: (§1)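 Cassette intravenous dosing in dogs, compounds given together as a DMSO solution at 0.25 mg/kg. Two dogs per dose, with the value being their average. Individual determinations fell within ±25% of the mean.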

[7] = Solubility at pH 4; assay type: physicochemical; settings: buffer
[8] = Half life in dog at 0.25 mg/kg, iv; assay type: ADME, organism-based, Canis lupus familiaris; parameters: dose 0.25 mg/kg, route intravenous; settings: in vivo; summary of the method: as §1

Chain of Voltage-gated inwardly rectifying potassium channel KCNH2 (Q12809 whole entry): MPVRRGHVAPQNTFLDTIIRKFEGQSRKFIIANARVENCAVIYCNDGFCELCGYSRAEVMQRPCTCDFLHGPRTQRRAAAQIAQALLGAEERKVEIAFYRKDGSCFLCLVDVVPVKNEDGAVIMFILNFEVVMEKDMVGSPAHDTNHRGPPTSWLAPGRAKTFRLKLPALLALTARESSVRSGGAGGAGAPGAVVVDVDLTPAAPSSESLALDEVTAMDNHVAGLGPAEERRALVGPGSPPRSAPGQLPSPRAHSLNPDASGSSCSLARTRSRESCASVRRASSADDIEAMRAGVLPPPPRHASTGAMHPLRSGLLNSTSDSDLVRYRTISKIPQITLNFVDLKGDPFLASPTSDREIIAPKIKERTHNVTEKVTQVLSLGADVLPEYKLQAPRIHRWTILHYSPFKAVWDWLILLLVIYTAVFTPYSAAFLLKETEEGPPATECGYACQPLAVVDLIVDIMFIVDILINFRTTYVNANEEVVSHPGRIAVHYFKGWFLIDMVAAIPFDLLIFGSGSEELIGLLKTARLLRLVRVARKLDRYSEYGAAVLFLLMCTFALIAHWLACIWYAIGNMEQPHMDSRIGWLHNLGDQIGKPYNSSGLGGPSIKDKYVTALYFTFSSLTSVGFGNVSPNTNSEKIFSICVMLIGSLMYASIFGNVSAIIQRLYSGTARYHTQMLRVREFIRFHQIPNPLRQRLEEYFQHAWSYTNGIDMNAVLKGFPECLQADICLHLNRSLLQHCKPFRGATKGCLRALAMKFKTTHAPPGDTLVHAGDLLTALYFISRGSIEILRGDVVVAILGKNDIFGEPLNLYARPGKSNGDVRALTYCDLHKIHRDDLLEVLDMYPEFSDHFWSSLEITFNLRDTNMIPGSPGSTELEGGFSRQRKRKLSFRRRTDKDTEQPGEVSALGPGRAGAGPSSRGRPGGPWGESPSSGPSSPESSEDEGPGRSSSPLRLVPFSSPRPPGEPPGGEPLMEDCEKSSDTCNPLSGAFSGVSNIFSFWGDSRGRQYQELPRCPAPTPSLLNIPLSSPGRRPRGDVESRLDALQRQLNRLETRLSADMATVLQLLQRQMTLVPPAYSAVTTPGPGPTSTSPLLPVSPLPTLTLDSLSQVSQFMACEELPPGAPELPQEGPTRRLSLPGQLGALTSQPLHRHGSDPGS

Structure (SMILES) | Activity (Canis familiaris [1]) | IC50 [2] | Ratio IC50 [3] | EC50 (A2780) | IC50 [4] | Activity (Canis familiaris [5]) | clearance [6] | solubility [7] | half-life [8]
CC(=O)C1=NN(c2cc(F)ccc2F)C[C@@]1(CCCN1CCN(C(C)=O)CC1)c1ccccc1 | Active | 3 nM | – | – | – | – | – | – | –
CC(=O)C1=NN2c3cc(F)ccc3OC[C@H]2[C@@]1(CCCO)c1ccccc1 | – | 5.2 nM | 0.6 | 11 nM | 18000 nM | – | – | – | –
CC(=O)C1=NN2c3cc(Cl)ccc3OC[C@H]2[C@@]1(CCCN1CCN(C(C)=O)CC1)c1ccccc1 | – | 1 nM | 1.6 | 9 nM | 5600 nM | – | – | – | –
CC(=O)C1=NN2c3cc(Cl)ccc3OC[C@H]2[C@@]1(CCCN(C)C)c1ccccc1 | – | 1 nM | – | 4.8 nM | – | – | – | – | –
CC(=O)C1=NN2c3cc(F)ccc3OC[C@H]2[C@@]1(CCCN1CCN(C(C)=O)CC1)c1ccccc1 | – | 1.6 nM | – | 5 nM | – | inactive | 14 mL/min/kg | > 4000 µg/mL | 5.6 h
CC(=O)C1=NN2c3cc(F)ccc3OC[C@H]2[C@@]1(CCCN(C)C)c1ccccc1 | – | 1.6 nM | 2.3 | 7.4 nM | 5940 nM | – | 52 mL/min/kg | – | 5.7 h
CC(=O)C1=NN2c3cc(F)ccc3OC[C@H]2[C@@]1(CCCN1CCNCC1)c1ccccc1 | – | 4.3 nM | 40 | 5 nM | 4600 nM | – | 40 mL/min/kg | – | 3.5 h
CC(=O)C1=NN2c3cc(F)ccc3OC[C@H]2[C@@]1(CCCN)c1ccccc1 | – | 0.5 nM | 1.7 | 2.5 nM | 940 nM | – | – | – | –
CC(=O)C1=NN2c3cc(F)ccc3OC[C@H]2[C@@]1(CCCN1CCOCC1)c1ccccc1 | – | 0.4 nM | 0.8 | 4.4 nM | 6100 nM | – | – | – | –
CC(=O)C1=NN2c3cc(F)ccc3OC[C@H]2[C@@]1(CCCN1CCNC(=O)CC1)c1ccccc1 | – | 1.5 nM | 3.3 | 6.9 nM | 17000 nM | – | 15 mL/min/kg | – | 2.4 h
CC(=O)C1=NN2c3cc(F)ccc3OC[C@H]2[C@@]1(CCCN1CCC(=O)N(C)CC1)c1ccccc1 | – | 0.9 nM | 2.6 | 4.8 nM | 9600 nM | – | 11 mL/min/kg | – | 3.9 h
CC(=O)C1=NN2c3ccccc3OC[C@H]2[C@H]1c1ccccc1 | – | 800 nM | – | – | – | – | – | – | –
CC(=O)C1=NN2c3cc(F)ccc3OC[C@H]2[C@H]1c1ccccc1 | – | 155 nM | – | – | – | – | – | – | –
CC(=O)C1=NN2c3cc(C)ccc3OC[C@H]2[C@@]1(CCCN(C)C)c1ccccc1 | – | 1.8 nM | 2.3 | 6.4 nM | 2400 nM | – | 37 mL/min/kg | – | 8.3 h
CC(=O)C1=NN2c3cc(C)ccc3OC[C@H]2[C@@]1(CCCN1CCOCC1)c1ccccc1 | – | 1 nM | 1.4 | 11 nM | 6300 nM | – | – | – | –
CC(=O)C1=NN2c3cc(Cl)ccc3OC[C@H]2C1(CCCN1CCOCC1)c1ccccc1 (mixture of isomers) | – | 1.8 nM | 1.5 | 13 nM | 3300 nM | – | – | – | –

Reference: ChEMBL document CHEMBL1139825, “Kinesin spindle protein (KSP) inhibitors. Part 7: Design and synthesis of 3,3-disubstituted dihydropyrazolobenzoxazines as potent inhibitors of the mitotic kinesin KSP” (Bioorg Med Chem Lett, 2007)
